The values below come from ChEMBL document CHEMBL3813686, “Biologically Active Acetylenic Amino Alcohol and N-Hydroxylated 1,2,3,4-Tetrahydro-β-carboline Constituents of the New Zealand Ascidian Pseudodistoma opacum” (J Nat Prod, 2016).

Converted amounts (≈) assume the structure as drawn. The source made the active and inactive calls. Where only a bound is given, the exact number is not on record here.

For test [1], the system named is Staphylococcus aureus. Nature of the test: Antibacterial activity against Staphylococcus aureus XEN36 incubated overnight by microbroth-dilution method. Type of test: functional. The gist of the method: (§1)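 Mueller Hinton broth cultures were grown overnight at 37 °C with shaking at 200 rpm. Inoculum was adjusted to approximately 5 × 10^5 cfu/mL final, confirmed by retrospective plating. Compounds were dissolved in DMSO and tested in doubling dilutions, with untreated and DMSO controls. Plates were incubated overnight at 37 °C. Each concentration was run in triplicate on three separate occasions.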
On the technique in general: In broth dilution the organism is exposed to a series of concentrations in liquid medium.

Test [2] concerns Mycobacterium tuberculosis. Nature of the test: Antibacterial activity against Mycobacterium tuberculosis BSG001 incubated overnight by microbroth-dilution method. Type of test: functional. Put shortly:
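M. tuberculosis H37Rv carrying a bacterial luciferase vector, grown 2 weeks at 37 °C (100 rpm) in Middlebrook 7H9 with ADC and glycerol. Assay medium was 7H9 without Tween or kanamycin. Compounds in DMSO were tested in doubling dilutions from 64 to 1 μg/mL, with untreated and DMSO controls, incubated overnight at 37 °C. Triplicate wells per concentration; three separate experiments.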

The test system of test [3] is Escherichia coli. Nature of the test: Antibacterial activity against Escherichia coli ATCC 25922 incubated overnight by microbroth-dilution method. Type of test: functional. Put shortly:
as §1

Test [4] deals with Staphylococcus aureus. Nature of the test: Bactericidal activity against Staphylococcus aureus XEN36 incubated overnight by microbroth-dilution method. The class given is functional. The gist of the method:
(§2)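 Broth from the MIC wells (standard microbroth dilution, ~5 × 10^5 cfu/mL in Mueller Hinton broth) was transferred into fresh medium and incubated overnight at 37 °C, then scored for growth. Cell dilutions were also plated. MBC was taken as a reduction of at least 3 logs from the initial inoculum.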

In test [5] the test system is Escherichia coli. Nature of the test: Bactericidal activity against Escherichia coli ATCC 25922 incubated overnight by microbroth-dilution method. Type of test: functional. The gist of the method:
as §2

For another test, the system named is Plasmodium falciparum. Briefly: Antiplasmodial activity against chloroquine-resistant Plasmodium falciparum FcB1/Columbia infected in erythrocytes assessed as inhibition of parasite growth after 48 hrs by 3H-hypoxanthine incorporation assay. The class given is functional, organism-based.
In test [6] the test system is Mycobacterium tuberculosis. Briefly: Bactericidal activity against Mycobacterium tuberculosis BSG001 incubated overnight by microbroth-dilution method. The class given is functional. The gist of the method: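 Broth microdilution on luciferase-tagged M. tuberculosis H37Rv in 7H9 medium without Tween or kanamycin, using DMSO-dissolved compounds at 64–1 μg/mL (doubling) and incubating overnight at 37 °C. 5 μL from the MIC wells went into 195 μL fresh medium and was incubated overnight at 37 °C. Dilutions were also plated. MBC was taken as at least a 3-log drop from the initial inoculum.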

Test [7] relates to Mycobacterium tuberculosis. Briefly: Antibacterial activity against Mycobacterium tuberculosis H37Ra after 7 days by resazurin dye based fluorescence assay. The class given is functional. To be noted: 168 h.
Test [8] relates to Staphylococcus aureus. Briefly: Antibacterial activity against Staphylococcus aureus ATCC 25923 after 16 hrs by resazurin dye based fluorescence assay. Type of test: functional. As to conditions: ATCC 25923, 16 h. A general note: The colour change of resazurin is a common sign of viable cells or microbes.
The test system of test [9] is Escherichia coli. Nature of the test: Antibacterial activity against Escherichia coli ATCC 25922 after 16 hrs by resazurin dye based fluorescence assay. The class given is functional. To be noted: ATCC 25922, 16 h.
For test [10], the system named is Escherichia coli. Nature of the test: Antibacterial activity against Escherichia coli after 24 hrs by broth macrodilution method. The class given is functional.

In the case of `C=CCCC#CC#CCCCCCCC[C@@H](CNC(=O)c1ccccc1)OC(=O)c1ccccc1`, the outcome (in the test with Staphylococcus aureus [1]; in [2]; in the test on Escherichia coli [3]) was inactive.
One may read the MBC as the smallest concentration meeting the test's criterion for killing. What is called MIC is the smallest concentration in the dilution series that meets the test's criterion for growth inhibition. Higher therefore signals a need for much substance. As usually defined, the IC50 is the midpoint of a concentration-inhibition curve. For the molecule `N=C(N)NCCCCC1NCCc2c1n(O)c1cc(Br)ccc21` (configuration not stated), the MBC in the test on Staphylococcus aureus [4] was found to be 53 µM; against Escherichia coli [5], 106 µM; in [6], 106 µM. For the same molecule, the MIC in the test on Staphylococcus aureus [1] was 53 µM; in test [2], 106 µM; against Escherichia coli [3], 106 µM. The IC50 in the test with Plasmodium falciparum was 3.8 µM.
Take `C=CCCC#CC#CCCCCCCC[C@H](O)CN`: the MBC is 32 µg/mL with Staphylococcus aureus [4], above 128 µg/mL in the test with Escherichia coli [5] and 64 µg/mL in test [6]. Also, the MIC came to 85 µM with Staphylococcus aureus [1], 85 µM in [2] and 170 µM in the test with Escherichia coli [3].
Take `CCCCCCCCCCC[C@H](O)[C@H](C)N`: the MIC (in test [7]; against Staphylococcus aureus [8]; against Escherichia coli [9]) was 33 µM (≈ 7.57 µg/mL) in each case.
For the molecule `CO[C@H]1/C=C/O[C@@]2(C)Oc3c(C)c(O)c4c(O)c(c(/C=N/N5CCN(C)CC5)c(O)c4c3C2=O)NC(=O)/C(C)=C\C=C\[C@H](C)[C@H](O)[C@@H](C)[C@@H](O)[C@@H](C)[C@H](OC(C)=O)[C@@H]1C` [RIFAMPIN], the MBC turned out to be 0.008 µg/mL against Staphylococcus aureus [4], 8 µg/mL in the test on Escherichia coli [5] and 0.161 µg/mL in test [6]. Further, the MIC against Staphylococcus aureus [1] was found to be 0.004 µg/mL; in test [2], 0.161 µg/mL; in the test on Escherichia coli [3] it was 8 µg/mL.
For the molecule `CCCCC/C=C\C/C=C\CC/C=C/C[C@H](O)[C@H](C)N`, in the test with Escherichia coli [10], the MIC was 360 µM (≈ 101 µg/mL).
On the same count and under the same terms, next, `C=CCCCCCC/C=C\C[C@H](O)[C@H](C)N`: 196 µM (≈ 44.2 µg/mL).
